The source of these data is ChEMBL document CHEMBL4622928, “Discovery of 5-(4-methylpiperazin-1-yl)-2-nitroaniline derivatives as a new class of SIRT6 inhibitors” (Bioorg Med Chem Lett, 2020).

The structures appear in SMILES notation. The source made the active and inactive calls. The rule behind the calls is not given here. Where only a bound is given, the exact number is not on record here.

The target of series [1] is NAD-dependent protein deacylase sirtuin-6 (Homo sapiens, UniProt Q8N6T7). Briefly: Binding affinity to SIRT6 (unknown origin) by surface plasmon resonance assay. Background: In SPR one partner is held on a chip, and binding of the other changes the refractive index at the surface.
In series [2] the target is T1, NAD-dependent protein deacetylase sirtuin-1 (Homo sapiens, UniProt Q96EB6).
T1 sequence (Q96EB6 whole entry): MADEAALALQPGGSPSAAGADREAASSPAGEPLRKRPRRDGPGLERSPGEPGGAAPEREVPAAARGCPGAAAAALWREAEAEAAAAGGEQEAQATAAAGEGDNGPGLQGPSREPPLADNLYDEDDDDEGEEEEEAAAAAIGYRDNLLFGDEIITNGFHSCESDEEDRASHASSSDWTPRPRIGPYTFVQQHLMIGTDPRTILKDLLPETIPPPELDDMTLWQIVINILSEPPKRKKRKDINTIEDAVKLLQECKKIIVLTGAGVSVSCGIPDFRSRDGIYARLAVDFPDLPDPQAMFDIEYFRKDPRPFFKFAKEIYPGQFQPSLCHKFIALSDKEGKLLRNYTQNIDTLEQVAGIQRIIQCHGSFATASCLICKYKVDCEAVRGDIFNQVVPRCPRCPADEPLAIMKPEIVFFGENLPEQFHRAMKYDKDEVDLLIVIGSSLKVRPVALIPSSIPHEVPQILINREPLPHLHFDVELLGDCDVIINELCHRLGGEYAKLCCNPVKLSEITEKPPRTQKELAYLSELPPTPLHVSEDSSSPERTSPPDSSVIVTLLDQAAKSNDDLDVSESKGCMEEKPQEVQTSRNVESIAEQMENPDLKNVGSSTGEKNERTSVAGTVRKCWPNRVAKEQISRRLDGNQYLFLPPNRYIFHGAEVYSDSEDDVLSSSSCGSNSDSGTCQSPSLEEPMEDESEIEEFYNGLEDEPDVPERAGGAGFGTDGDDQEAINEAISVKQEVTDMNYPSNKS
Briefly: Inhibition of SIRT1 (unknown origin). An outline of the steps:
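Each deacetylase was run in a Fluor de Lys (FDL) fluorogenic deacetylation assay as a selectivity screen, with compound tested at concentrations up to 200 μM. IC50 was estimated from the dose-response.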

For another series, the system named is Mus musculus. Briefly: Antidiabetic activity in mouse model of type-2 diabetes mellitus assessed as reduction in blood glucose at 7.5 to 30 mg/kg, ip. The format is functional, organism-based. The method in brief:
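High-fat-diet-fed mice served as the type 2 diabetes model. Compound was given by intraperitoneal injection, and blood glucose and body weight were followed over time.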

A short description of series [3]: Toxicity in mouse assessed as effect on body weight. Particulars: in vivo. The method in brief:
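Normal (non-diabetic) mice were dosed, and blood glucose and body weight were tracked over the study.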

NAD-dependent protein deacylase sirtuin-6, sequence (Q8N6T7 whole entry): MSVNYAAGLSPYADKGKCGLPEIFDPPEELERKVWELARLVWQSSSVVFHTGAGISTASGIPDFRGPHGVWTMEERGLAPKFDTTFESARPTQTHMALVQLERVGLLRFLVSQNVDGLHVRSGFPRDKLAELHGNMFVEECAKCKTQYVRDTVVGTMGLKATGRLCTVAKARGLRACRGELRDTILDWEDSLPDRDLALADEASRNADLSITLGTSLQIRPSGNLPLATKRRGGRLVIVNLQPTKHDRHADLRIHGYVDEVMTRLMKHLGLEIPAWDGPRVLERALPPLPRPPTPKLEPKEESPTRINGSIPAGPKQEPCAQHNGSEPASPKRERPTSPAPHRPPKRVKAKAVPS

Consider `CN1CCN(c2ccc([N+](=O)[O-])c(N)c2)CC1`, for which binding in series [1] was characterised by a dissociation constant (Kd) of 9.76 µM. The IC50 – broadly, the concentration that gives 50% inhibition – in series [2] was over 200 µM. The result with Mus musculus was Active. Also, the Activity entry in series [3] was “Non-Toxic”.
